# High-throughput results as filed in PubChem.
# TRAIL sens C8: viability loss with TRAIL in NB7+C8 cells, primary screen, TRAIL sensitizer project, cell-based, ATPlite luminescence; inhibition (viability loss, TRAIL sensitization), % at 10 µM; hit rate 1% among 360,000; AID 624354, 2012;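 active means compounds causing at least 50% loss of cell viability in the single-dose screen, relative to plate controls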
# HSP90 refold inh: HSP90 inhibitors, primary screen, cell lysate, luminescence; Heat shock protein HSP 90 (rabbit reticulocyte lysate; luciferase refolding); hit rate 0.91% among 290,000; inhibition, % at 5.6 µM; Rabbit reticulocyte lysate, luciferase refolding luminescence, 3 h;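 active means inhibition above the screen-wide mean plus 3 SD, computed separately per campaign, cut at about 16% in these data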;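 further: 0% = DMSO wells and 100% = 60 µM geldanamycin wells; inhibitors lower the luminescence because luciferase stays unfolded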
# STAT3 activator: IL-6 driven STAT3 reporter potentiators, primary screen, U3A cells, luciferase, luminescence, MLSCN library; AID 871, 2007; IL-6 STAT3-luciferase reporter; 100% = signal with IL-6 EC80 alone; hit rate 0.91% among 190,000; activation (% of control), % at 5.6 µM;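 active means activation above the screen-wide mean of compound activation plus 3 SD, cut at about 130% in these data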;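 further: 0% = background luminescence of wells with medium and substrate only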
#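 Test system: Human STAT1-deficient U3A cells with stable STAT3-luciferase reporter | Also added: Interleukin-6, 33 ng/mL | Timing: Compound pre-incubation 1 h before IL-6, then 6 h stimulation at 37 °C | Technique: Luciferase reporter luminescence | Read-out: Percent of IL-6-only median luminescence | Benchmarks: IL-6-only wells as 100% reference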
# PPC-1+TRAIL kill: compounds killing PPC-1 cancer cells with TRAIL present, primary screen, TRAIL potentiator project, ATPLite luminescence, uHTS | PPC-1 cells + TRAIL, ATPLite viability luminescence | hit rate 0.41% among 220,000 | cell killing (% activity), % at 4 µM or 5 µM | AID 1443, 2008;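 active means cell killing above 50% in the first pass at 4 µM, then a duplicate retest at 5 µM averaging 50% or more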;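 further: plate controls were cells with TRAIL plus DMSO for no effect and medium-only wells lacking cells for full effect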
# STAT3 blocker: IL-6 driven STAT3 reporter inhibitors, primary screen, U3A cells, luciferase, luminescence, MLSCN library; IL-6 STAT3-luciferase reporter; host cell line lacks STAT1; inhibition, % at 5.5 µM; hit rate 0.89% among 190,000; AID 862, 2007;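 active means inhibition above the mean inhibition across all screened compounds plus 3 SD, cut at about 44% in these data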;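 further: 0% = DMSO only wells and 100% = 100 µM nifuroxazide control wells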
# STAT1 inh: STAT1 signaling inhibitors, primary screen, cell-based, HTS, luciferase reporter; NIH 3T3 STAT1-luciferase reporter, IFN-gamma, luminescence; inhibition, % at 5.5 µM; hit rate 0.35% among 200,000;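 active means inhibition above a set limit, the mean inhibition across all tested compounds plus 3 SD, cut at about 34% in these data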;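 further: 0% = IFN-gamma with DMSO and 100% = IFN-gamma with 300 µM nifuroxazide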
# PPC-1 tox: cytotoxicity in PPC-1 cells, confirmation, cytotoxicity control for TRAIL apoptosis potentiator project, cell-based, ATP content luminescence; hit rate 50% among 1,200; cytotoxicity, % at 5 µM; shares compounds with PPC-1+TRAIL kill; PPC-1 viability, ATPlite luminescence, overnight;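 active means reconfirmed compounds whose average cytotoxicity reaches 50% or more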;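 further: 0% = DMSO-treated cells and 100% = wells holding medium but no cells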
# The depositor's hits bear a star; nt = no result shown. Shown are actives, neighbours in structure and some others; about 2.3% of the full set was active somewhere.
SMILES,TRAIL sens C8,HSP90 refold inh,STAT3 activator,PPC-1+TRAIL kill,STAT3 blocker,STAT1 inh,PPC-1 tox
CC1(C)NC(C(=O)O)Cc2c1[nH]c1ccccc21 (centres undefined),-1,-1,105,-4,-6,15,6
Cc1ccc(/C=C/c2nc3ccccc3c(=O)[nH]2)cc1,93*,14,nt,93*,nt,nt,92*
O=C1c2ccccc2C(=O)C1c1ccnc2ccccc12,90*,2,53,86*,58*,43*,87*
COC(=O)c1cc(C(=O)c2ccc(C(C)(C)C)cc2)c[nH]1,-6,2,107,0,-2,-24,nt
O=C(/C=C\Nc1ccc2c(c1)OCO2)c1cccs1,78*,1,27,82*,90*,65*,82*
Cc1c(O)c(=O)n(-c2ccccc2)n1C,-15,nt,nt,nt,nt,nt,nt
CC(C)(C)c1ccc(-c2nnc(N)s2)cc1,71*,0,94,47,17,-36,48
COc1ccc(S(=O)(=O)N(C)CC(=O)N2CCC(C(N)=O)CC2)cc1,-10,-1,96,6,4,-9,12
O=C1C(Cl)=C(Nc2ccc(O)cc2)C(=O)c2ccccc21,89*,6,nt,29,nt,nt,30
Cc1ccc(C#CC[N+]2(CC#Cc3ccc(C)cc3)CCCCC2)cc1,34,-1,81,15,25,21,20
CCOc1ccc(C/C(N)=N/n2cnnc2)cc1,-16,-1,100,15,-4,1,17
Oc1c(Cl)cc(CN2CCOCC2)c2cccnc12,37,nt,nt,nt,nt,nt,nt
O=C1c2cccc3cccc(c23)C(=O)N1CCCN(C(=O)c1cccs1)c1cccc(F)c1,9,-6,128,5,-39,-2,nt
O=C(CN1C(=O)NC2(CCCCCCC2)C1=O)NCc1ccc2c(c1)OCO2,-5,0,105,19,-6,8,nt
COC(=O)Nc1cc([N+](=O)[O-])ccc1OC,1,8,91,9,13,9,nt
O=C1C=C(O)CC(c2cccs2)C1 (centres undefined),-3,4,98,1,5,11,nt
Cc1ccc(CN2CCC(c3cc(-c4ccc(Cl)cc4)n[nH]3)CC2)cc1,21,0,nt,nt,nt,nt,nt
Cc1cccc(CCNC(=O)C2CCN(S(=O)(=O)c3cccc4cccnc34)CC2)c1,-10,-1,nt,nt,nt,nt,nt
O=C(/C=C/c1ccc2c(c1)OCO2)Nc1cccnc1,70*,8,82,60*,25,-33,57*
COc1ccc(/C=N/NC(=O)CNC(=O)c2ccc(S(=O)(=O)N3CCOCC3)cc2)cc1OC,4,-4,104,5,-2,-11,nt
CCOC(=O)c1[nH]c2ccc(F)cc2c1NC(=O)CCN1CCSCC1,-13,1,102,-7,4,-2,nt
Cc1ccc(NC(=O)c2cccnc2)cc1S(=O)(=O)N(C)C,4,1,97,22,8,1,nt
CC(=O)C[C@H](O)CC(=O)[C@@H]1OC(=O)[C@H](C)C/C=C\Cc2ccccc21,-5,nt,nt,nt,nt,nt,nt
O=C(NCCc1nc2ccccc2[nH]1)c1ccc(Br)o1,-10,-4,nt,nt,nt,nt,nt
Cc1ccc(S(=O)(=O)Nc2cccc3ncccc23)s1,27,-1,115,20,-15,-95,30
CN(C)/C=C/C(=O)/C=C/c1cn(-c2ncc(C(F)(F)F)cc2Cl)c2ccccc12,-14,1,102,0,3,-2,nt
CCCNC(=O)c1oc2ccc3c(c2c1C)C(=O)CC(C)(C)O3,52*,-4,99,52*,6,-48,47
COC(=O)c1cc(NC(=O)c2cc3ccccc3o2)cc(C(=O)OC)c1,4,-2,nt,nt,nt,nt,nt
COc1ccc2[nH]cc(C(=O)CN3CC(C)CC(C)C3)c2c1 (centres undefined),-15,2,nt,nt,nt,nt,nt
